Experimental data taken from ChEMBL document CHEMBL3774372, “Design, physico-chemical properties and biological evaluation of some new N-[(phenoxy)alkyl]- and N-{2-[2-(phenoxy)ethoxy]ethyl}aminoalkanols as anticonvulsant agents” (Bioorg Med Chem, 2016).
Activity calls are given as the source filed them. No cut-off for these calls is given here.

How the values were obtained:
Rattus norvegicus [1] = test: Anticonvulsant activity in pilocarpine-induced status epilepticus Sprague-Dawley rat model at 30 mg/kg, ip after 0.5 hrs during post stage 3 seizure; type: functional, organism-based
Summary of the method: (§1)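 Rats given pilocarpine 50 mg/kg ip and observed to first convulsive seizure (Racine stage 3–5, time zero); test drug then given ip in 0.5% methylcellulose. Efficacy = halting further stage 3–5 convulsive seizures; scored protected/tested, time after first stage 3 seizure.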

Rattus norvegicus [2] = test: Anticonvulsant activity in pilocarpine-induced status epilepticus Sprague-Dawley rat model at 100 mg/kg, ip after 4 hrs during post stage 3 seizure; type: functional, organism-based; summary of the method: as §1
[3] = biological target: Beta-1 adrenergic receptor (Homo sapiens) (UniProt P08588); test: Displacement of [3H](-)CGP12177 from human recombinant Beta-1 adrenergic receptor expressed in HEK293 cells at 10^-5 M; type: cell-based
Summary of the method: (§2)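 Radioligand binding screen run at a single test concentration of 10^-5 M. Each target used its stated receptor source (human recombinant CHO or HEK-293 cells, endogenous cell lines, or rat tissue membranes) with the listed radioligand.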

[4] = biological target: D(1A) dopamine receptor (Homo sapiens) (UniProt P21728); test: Displacement of [3H]SCH23390 from human recombinant Dopamine D1 receptor expressed in CHO cells at 10^-5 M; type: cell-based
Summary of the method: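 Radioligand displacement screen with the test agent at a single 10^-5 M concentration; receptor source and radioligand per target as tabulated (recombinant human cell lines or rat cerebral cortex/urinary bladder).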

[5] = biological target: Neuropeptide Y receptor type 2 (Homo sapiens) (UniProt P49146); test: Displacement of [125I]peptide YY from neuropeptide Y2 receptor in human KAN-TS cells at 10^-5 M; type: cell-based; summary of the method: as §2
[6] = biological target: Neurotensin receptor type 1 (Homo sapiens) (UniProt P30989); test: Displacement of [125I]Tyr3-neurotensin from human recombinant NT1 receptor expressed in CHO cells at 10^-5 M; type: cell-based; summary of the method: as §2
Rattus norvegicus [7] = species on record: Rattus norvegicus; test: Displacement of [35S]dATPalpha S from rat cerebral cortex P2Y receptor at 10^-5 M; type: tissue-based; summary of the method: as §2
[8] = biological target: Somatostatin receptor (Mus musculus) (UniProt P30935+O08858+P30875+P30873+P49660); test: Displacement of [125I]Tyr11-somatostatin-14 from somatostatin receptor in mouse AtT20 cells at 10^-5 M; type: cell-based; summary of the method: as §2
[9] = biological target: Vasopressin V1a receptor (Homo sapiens) (UniProt P37288); test: Displacement of [3H]AVP from human recombinant arginine vasopressin receptor 1a expressed in CHO cells at 10^-5 M; type: cell-based; summary of the method: as §2
Mus musculus [10] = test: Neurotoxicity in mouse at 100 mg/kg, ip after 0.5 hrs by rotarod test; type: toxicity, organism-based; settings: in vivo
Summary of the method: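 Mice were dosed ip with compound suspended in 0.5% methylcellulose. Rotarod: a 1 in. knurled rod turning at 6 rpm. Neurotoxicity was scored as failure to stay on the rod for at least 1 min in each of three trials. Results are given as the number of animals affected out of the number tested.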

[11] = Neurotoxicity in ip dosed mouse after […] by rotarod test; type: toxicity, organism-based; settings: in vivo
Vibrio harveyi [12] = test: Mutagenicity in Vibrio harveyi BB7XM assessed as number of colonies after 48 hrs (reference value: 14 no_unit); type: ADME, organism-based; settings: in vivo
Summary of the method: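 Vibrio harveyi mutagenicity test: test compound was added to exponentially growing cultures (A600 = 0.1, 30 °C) and grown to OD600 0.3–0.4. Then 5 × 10^6 cells were plated on BOSS agar with neomycin (final 100 µg/mL) and incubated 48 h at 30 °C. Neomycin-resistant colonies were counted. Triplicate; controls were water, DMSO and NQNO 40 ng/mL.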

Vibrio harveyi [13] = test: Antimutagenic activity against Vibrio harveyi BB7XM assessed as inhibition of NQNO-induced mutagenicity after 48 hrs; type: functional
Summary of the method: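 V. harveyi cultures grown exponentially to A600 0.1 at 30 °C, exposed to test compound for 15 min, then to NQNO, and grown on to A600 0.3–0.4. 5 × 10⁶ cells plated on BOSS agar with neomycin (100, final). Neomycin-resistant colonies counted after 48 h at 30 °C. Result given as % inhibition of NQNO mutagenicity; three independent repeats.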

Mus musculus [14] = test: Half life in CD1 mouse plasma at 12.92 mg/kg, ig measured up to 240 mins by LC/ESI-MS/MS analysis; type: ADME, organism-based; settings: in vivo, po, 4 h
[15] = Absolute bioavailability in CD1 mouse plasma at 12.92 mg/kg, ig measured up to 240 mins by LC/ESI-MS/MS analysis; type: ADME, organism-based; settings: po
Mus musculus [16] = test: Tmax in CD1 mouse plasma at 12.92 mg/kg, ip measured up to 240 mins by LC/ESI-MS/MS analysis; type: ADME, organism-based; settings: in vivo, 4 h
[17] = AUC (0 to infinity) in CD1 mouse brain at 12.92 mg/kg, ig measured up to 240 mins by LC/ESI-MS/MS analysis; type: ADME, organism-based; set-up: dose 12.92 mg/kg, route […], time infinity; settings: po
[18] = Ratio of drug level in brain to plasma in CD1 mouse at 1 mg/kg, iv administered as single dose measured after 5 mins by LC/ESI-MS/MS analysis; type: ADME, organism-based; settings: brain and plasma, read-out: BPR
[19] = Ratio of drug level in brain to plasma in CD1 mouse at 12.92 mg/kg, ig administered as single dose measured after 5 mins by LC/ESI-MS/MS analysis; type: ADME, organism-based; settings: brain and plasma, po, read-out: BPR
[20] = Ratio of drug level in brain to plasma in CD1 mouse at 12.92 mg/kg, ig administered as single dose measured after 30 mins by LC/ESI-MS/MS analysis; type: ADME, organism-based; settings: brain and plasma, po, read-out: BPR
[21] = Ratio of drug level in brain to plasma in CD1 mouse at 12.92 mg/kg, ig administered as single dose measured after 60 mins by LC/ESI-MS/MS analysis; type: ADME, organism-based; settings: brain and plasma, po, read-out: BPR
[22] = Ratio of drug level in brain to plasma in CD1 mouse at 12.92 mg/kg, ig administered as single dose measured after 120 mins by LC/ESI-MS/MS analysis; type: ADME, organism-based; settings: brain and plasma, po, read-out: BPR
Mus musculus [23] = test: Anticonvulsant activity in mouse assessed as protection against 6 Hz psychomotor seizure at 20 mg/kg, ip after […]; type: functional, organism-based
Mus musculus [24] = test: Anticonvulsant activity in mouse assessed as protection against 6 Hz psychomotor seizure at 20 mg/kg, ip after 0.5 hrs; type: functional, organism-based
Summary of the method: (§3)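 Suspension in 0.5% methylcellulose given ip to mice; corneal stimulation with 0.2 ms monopolar rectangular pulses at 6 Hz for 3 s from a constant current device, mice restrained then released to observation cage. Protected if normal exploratory behaviour resumed within 10 s of stimulation. Scored as protected/tested, 4 mice per group.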

Mus musculus [25] = test: Anticonvulsant activity in mouse assessed as protection against 6 Hz psychomotor seizure at 20 mg/kg, ip after 2 hrs; type: functional, organism-based; summary of the method: as §3
Mus musculus [26] = test: Anticonvulsant activity in mouse assessed as protection against 6 Hz psychomotor seizure at 40 mg/kg, ip after 0.5 hrs; type: functional, organism-based; summary of the method: as §3
[27] = biological target: Adenosine receptor A1 (Homo sapiens) (UniProt P30542); test: Displacement of [3H]DPCPX from human recombinant adenosine A1 receptor expressed in CHO cells at 10^-5 M; type: cell-based; summary of the method: as §2
[28] = biological target: Small conductance calcium-activated potassium channel (Rattus norvegicus) (UniProt P70604+P70606+P70605); test: Displacement of [125I]apamin from rat cerebral cortex small conductance calcium-activated potassium channel at 10^-5 M; type: tissue-based; summary of the method: as §2

Chain of D(1A) dopamine receptor (Homo sapiens) (P21728 whole entry): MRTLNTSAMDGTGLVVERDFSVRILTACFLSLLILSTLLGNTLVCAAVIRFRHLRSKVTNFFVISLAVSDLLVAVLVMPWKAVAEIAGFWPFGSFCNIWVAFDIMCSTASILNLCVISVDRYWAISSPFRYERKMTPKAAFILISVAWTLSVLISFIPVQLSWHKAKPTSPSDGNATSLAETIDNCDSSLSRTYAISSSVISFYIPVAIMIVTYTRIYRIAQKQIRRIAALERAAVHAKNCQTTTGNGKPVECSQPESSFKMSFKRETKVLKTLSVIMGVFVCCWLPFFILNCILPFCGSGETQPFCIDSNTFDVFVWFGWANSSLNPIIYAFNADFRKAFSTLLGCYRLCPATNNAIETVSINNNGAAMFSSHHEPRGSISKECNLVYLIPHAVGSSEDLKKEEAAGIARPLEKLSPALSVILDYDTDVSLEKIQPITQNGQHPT
Chain of Beta-1 adrenergic receptor (Homo sapiens) (P08588 whole entry, looked up): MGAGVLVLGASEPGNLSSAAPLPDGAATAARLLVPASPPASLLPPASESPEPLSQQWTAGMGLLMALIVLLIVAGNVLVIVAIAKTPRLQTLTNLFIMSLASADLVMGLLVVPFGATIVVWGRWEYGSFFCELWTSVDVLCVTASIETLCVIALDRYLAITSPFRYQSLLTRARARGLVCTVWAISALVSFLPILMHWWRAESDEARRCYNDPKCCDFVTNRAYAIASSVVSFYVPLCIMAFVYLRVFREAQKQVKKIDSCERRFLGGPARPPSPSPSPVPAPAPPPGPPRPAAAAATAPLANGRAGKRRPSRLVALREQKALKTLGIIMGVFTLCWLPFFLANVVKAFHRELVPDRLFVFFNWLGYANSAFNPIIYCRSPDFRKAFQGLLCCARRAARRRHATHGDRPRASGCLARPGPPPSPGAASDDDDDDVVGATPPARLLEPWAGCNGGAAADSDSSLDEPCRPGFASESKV
Chain of Vasopressin V1a receptor (Homo sapiens) (P37288 whole entry, looked up): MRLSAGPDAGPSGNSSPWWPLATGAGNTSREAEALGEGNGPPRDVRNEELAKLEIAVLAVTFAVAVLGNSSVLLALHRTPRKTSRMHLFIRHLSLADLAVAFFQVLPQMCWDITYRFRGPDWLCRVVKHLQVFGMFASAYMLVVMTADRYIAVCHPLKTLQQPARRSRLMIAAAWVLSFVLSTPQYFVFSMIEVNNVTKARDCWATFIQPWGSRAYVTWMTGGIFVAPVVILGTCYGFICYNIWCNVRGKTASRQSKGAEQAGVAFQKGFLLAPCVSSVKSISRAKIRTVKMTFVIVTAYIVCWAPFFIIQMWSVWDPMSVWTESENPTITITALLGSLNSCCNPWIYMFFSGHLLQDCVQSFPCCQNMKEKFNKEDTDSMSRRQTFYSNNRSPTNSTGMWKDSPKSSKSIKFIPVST
Chain of Somatostatin receptor (Mus musculus) (P30935 whole entry): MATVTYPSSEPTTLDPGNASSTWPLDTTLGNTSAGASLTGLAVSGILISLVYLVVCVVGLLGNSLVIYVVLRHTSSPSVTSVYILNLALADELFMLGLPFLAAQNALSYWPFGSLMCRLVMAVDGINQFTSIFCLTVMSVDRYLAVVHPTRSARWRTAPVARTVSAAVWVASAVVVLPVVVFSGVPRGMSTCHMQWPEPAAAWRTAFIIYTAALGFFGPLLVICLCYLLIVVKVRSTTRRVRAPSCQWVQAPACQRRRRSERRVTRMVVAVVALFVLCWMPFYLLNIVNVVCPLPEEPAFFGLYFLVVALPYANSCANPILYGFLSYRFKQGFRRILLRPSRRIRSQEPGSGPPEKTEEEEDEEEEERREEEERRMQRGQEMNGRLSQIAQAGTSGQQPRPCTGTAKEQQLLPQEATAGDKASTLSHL
Chain of Somatostatin receptor (Mus musculus) (O08858 whole entry): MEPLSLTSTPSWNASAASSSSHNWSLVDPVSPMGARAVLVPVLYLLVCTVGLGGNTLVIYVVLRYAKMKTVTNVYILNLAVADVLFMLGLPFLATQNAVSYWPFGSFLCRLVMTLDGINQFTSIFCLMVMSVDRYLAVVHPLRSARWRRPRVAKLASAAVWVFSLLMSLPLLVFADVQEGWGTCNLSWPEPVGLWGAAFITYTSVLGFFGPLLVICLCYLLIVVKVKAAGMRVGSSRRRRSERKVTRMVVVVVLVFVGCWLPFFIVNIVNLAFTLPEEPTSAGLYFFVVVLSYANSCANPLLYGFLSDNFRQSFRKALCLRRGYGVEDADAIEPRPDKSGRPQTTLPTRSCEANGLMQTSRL
Chain of Somatostatin receptor (Mus musculus) (P30875 whole entry): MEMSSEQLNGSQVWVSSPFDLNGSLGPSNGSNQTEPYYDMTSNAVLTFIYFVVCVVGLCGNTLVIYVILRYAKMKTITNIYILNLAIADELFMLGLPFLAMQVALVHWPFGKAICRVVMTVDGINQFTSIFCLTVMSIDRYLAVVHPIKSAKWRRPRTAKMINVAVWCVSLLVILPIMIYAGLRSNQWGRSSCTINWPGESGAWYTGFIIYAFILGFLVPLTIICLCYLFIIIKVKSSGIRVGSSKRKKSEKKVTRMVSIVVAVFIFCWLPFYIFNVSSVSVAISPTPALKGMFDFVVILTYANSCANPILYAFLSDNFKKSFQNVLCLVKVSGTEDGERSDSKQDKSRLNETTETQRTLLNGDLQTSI
Chain of Somatostatin receptor (Mus musculus) (P30873 whole entry): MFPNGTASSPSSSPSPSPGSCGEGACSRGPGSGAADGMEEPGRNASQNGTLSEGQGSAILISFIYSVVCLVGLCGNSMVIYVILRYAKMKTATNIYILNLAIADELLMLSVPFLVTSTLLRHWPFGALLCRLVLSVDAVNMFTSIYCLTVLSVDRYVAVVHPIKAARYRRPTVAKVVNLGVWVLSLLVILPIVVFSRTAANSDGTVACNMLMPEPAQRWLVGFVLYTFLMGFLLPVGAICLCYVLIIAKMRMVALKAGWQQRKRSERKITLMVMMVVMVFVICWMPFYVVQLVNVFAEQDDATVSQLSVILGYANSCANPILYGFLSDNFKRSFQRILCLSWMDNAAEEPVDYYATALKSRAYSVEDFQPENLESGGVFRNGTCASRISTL
Chain of Somatostatin receptor (Mus musculus) (P49660 with tags, fused parts or gaps): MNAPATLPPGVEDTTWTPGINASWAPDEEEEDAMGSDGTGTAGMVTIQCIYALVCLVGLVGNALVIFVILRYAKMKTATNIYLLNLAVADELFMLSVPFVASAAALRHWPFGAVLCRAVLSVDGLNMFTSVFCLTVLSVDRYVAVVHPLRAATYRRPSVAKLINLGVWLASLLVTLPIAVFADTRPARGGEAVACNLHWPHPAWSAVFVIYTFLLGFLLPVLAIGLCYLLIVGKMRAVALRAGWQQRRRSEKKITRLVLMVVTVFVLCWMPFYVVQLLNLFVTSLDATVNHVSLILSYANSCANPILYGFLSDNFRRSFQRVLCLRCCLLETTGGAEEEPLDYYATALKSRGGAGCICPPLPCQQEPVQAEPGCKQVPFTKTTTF
Chain of Neuropeptide Y receptor type 2 (Homo sapiens) (P49146 whole entry): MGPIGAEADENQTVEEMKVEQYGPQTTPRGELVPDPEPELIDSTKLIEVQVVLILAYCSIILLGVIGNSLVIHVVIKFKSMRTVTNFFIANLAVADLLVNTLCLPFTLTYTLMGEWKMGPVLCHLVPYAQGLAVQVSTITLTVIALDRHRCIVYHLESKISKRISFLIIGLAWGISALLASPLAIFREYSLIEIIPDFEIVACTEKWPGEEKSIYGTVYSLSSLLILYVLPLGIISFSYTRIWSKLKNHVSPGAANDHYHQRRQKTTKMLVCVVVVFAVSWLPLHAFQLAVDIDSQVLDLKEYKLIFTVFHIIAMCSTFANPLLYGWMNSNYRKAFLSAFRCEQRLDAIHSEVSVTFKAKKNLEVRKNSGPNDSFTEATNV
Chain of Adenosine receptor A1 (Homo sapiens) (P30542 whole entry): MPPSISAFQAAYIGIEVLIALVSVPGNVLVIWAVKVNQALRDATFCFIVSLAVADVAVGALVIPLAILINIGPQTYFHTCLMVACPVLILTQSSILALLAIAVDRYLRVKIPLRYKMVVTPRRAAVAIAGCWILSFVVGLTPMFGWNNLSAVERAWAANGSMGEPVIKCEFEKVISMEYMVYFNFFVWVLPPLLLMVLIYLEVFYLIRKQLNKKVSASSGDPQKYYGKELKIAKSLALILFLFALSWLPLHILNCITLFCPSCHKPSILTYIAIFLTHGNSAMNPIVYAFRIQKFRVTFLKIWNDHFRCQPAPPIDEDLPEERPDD
Chain of Neurotensin receptor type 1 (Homo sapiens) (P30989 whole entry): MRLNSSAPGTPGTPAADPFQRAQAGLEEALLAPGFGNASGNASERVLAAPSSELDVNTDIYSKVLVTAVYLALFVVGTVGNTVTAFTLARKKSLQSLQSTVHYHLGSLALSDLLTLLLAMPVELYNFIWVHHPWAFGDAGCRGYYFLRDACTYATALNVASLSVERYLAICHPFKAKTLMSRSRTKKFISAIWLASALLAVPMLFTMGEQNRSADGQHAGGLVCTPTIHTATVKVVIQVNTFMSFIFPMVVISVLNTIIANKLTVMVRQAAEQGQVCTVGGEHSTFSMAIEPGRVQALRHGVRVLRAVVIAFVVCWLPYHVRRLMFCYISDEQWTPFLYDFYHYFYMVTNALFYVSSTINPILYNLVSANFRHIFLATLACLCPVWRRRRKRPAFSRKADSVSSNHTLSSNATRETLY

Cc1cccc(C)c1OCCOCCN[C@H](C)CO
Activity (Rattus norvegicus [1]): inactive | Activity (Rattus norvegicus [2]): inactive | inhibition [3]: 4.8% | inhibition [4]: 12.4% | inhibition [5]: -5.1% | inhibition [6]: -4.2% | inhibition (Rattus norvegicus [7]): 9.4% | inhibition [8]: -5.5% | inhibition [9]: -3.2%

Cc1cccc(C)c1OCCOCCN[C@H](C)CO.Cl
Activity (Mus musculus [10]): Toxic | TD50 at […] [11]: 33.3 mg/kg | Activity (Vibrio harveyi [12]): 18 | inhibition (INH) (Vibrio harveyi [13]): 41% | t1/2 (Mus musculus [14]): 29.1 min | bioavailability [15]: 2.98% | Tmax (Mus musculus [16]): 5 min | AUC(0-inf) [17]: 1220 µg·h/mL | Kp at 5 min [18]: 5.27 | Kp at 5 min [19]: 1.73 | Kp at 0.5 h [20]: 2.12 | Kp at 1 h [21]: 5.95 | Kp at 2 h [22]: 3.18

Cc1cccc(C)c1OCCOCCN[C@@H](C)CO
Activity (Mus musculus [23]): inactive | Activity (Mus musculus [24]): inactive | Activity (Mus musculus [25]): inactive | Activity (Mus musculus [26]): Active | Activity (Rattus norvegicus [1]): inactive | inhibition [27]: -6.9% | inhibition [3]: 11.1% | inhibition [4]: 16.2% | inhibition (Rattus norvegicus [7]): 9.4% | inhibition [8]: -2% | inhibition [9]: -0.8% | inhibition [28]: -0.9%
